From article PMC5884119 (Journal of medicinal chemistry, 2017)
≈ marks a conversion by molar mass, not a printed value.

Experiments:
[1] = tested on: panel of Gram-positive and Gram-negative bacteria; assay: Antimicrobial activity against the whole panel; assay type: cell-based; settings: for antimicrobial activity against the tested strains (in words): statement in text over the panel of strains; for MIC: read-out: MICs across the tested strains
[2] = tested on: P. aeruginosa (ATCC 27853); assay: MIC against P. aeruginosa; assay type: cell-based, Pseudomonas aeruginosa
Hemolytic activity = assay type: cell-based
[3] = tested on: ovarian cancer cells (C13); assay: Cytotoxicity toward ovarian cancer cells; assay type: cell-based
MRSA [4] = assay: Fluorescence microscopy; assay type: cell-based, Staphylococcus aureus
E. coli [5] = assay: Fluorescence microscopy; assay type: cell-based, Escherichia coli
Procedure, shortened: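 Test compound at 5 µg/mL applied to E. coli for 2 h, with untreated cells as controls. Cells stained with DAPI or with propidium iodide, a membrane-impermeant DNA intercalator that fluoresces red only when membranes are disrupted. Membrane damage assessed by fluorescence microscopy.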

MRSA [6] = assay: Time-kill study, MRSA; assay type: cell-based, Staphylococcus aureus
E. coli [7] = assay: Time-kill study, E. coli; assay type: cell-based, Escherichia coli
MRSA [8] = assay: Drug resistance study; assay type: cell-based, Staphylococcus aureus; settings: incubated at half of MIC overnight, after 14 passages
[9] = tested on: MRSA-induced lung inflammation; assay: Rat MRSA pneumonia model, lung pathology; assay type: in vivo
Procedure, shortened: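 Rats (n = 6 per group) inoculated intratracheally with 100 µL MRSA suspension. After 24 h (day 0), test compound 10 mg/kg given by intravenous tail-vein injection. Lung bacterial counts taken on days 3 and 5. Lung inflammation assessed by hematoxylin and eosin staining of lung tissue.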

Pseudomonas aeruginosa = settings: cited from earlier work
[10] = even at 100 µg/mL, same experiment (Figure S2)

CCCCCCCCCC(=O)N[C@@H](CCCCN)CN1CC(=O)N(CC)C1=O [Compound 1, (S)-N-(6-Amino-1-(3-ethyl-2,4-dioxoimidazolidin-1-yl)hexan-2-yl)decanamide]
antimicrobial activity against the tested strains (in words) [1]: did not exhibit any activity

CCCCCCCCCCCCCCCC(=O)N[C@@H](CCCCN)CN1CC(=O)N(CC)C1=O [Compound 4, (S)-N-(6-Amino-1-(3-ethyl-2,4-dioxoimidazolidin-1-yl)hexan-2-yl)palmitamide]
activity toward P. aeruginosa (in words) [2]: abolished

CCCCCCCCCC(=O)N[C@@H](CCCCN)CN1CC(=O)N(CCCC)C1=O [Compound 5, (S)-N-(6-Amino-1-(3-butyl-2,4-dioxoimidazolidin-1-yl)hexan-2-yl)decanamide]
antimicrobial activity against the tested strains (in words) [1]: does not have any antimicrobial activity

CCCCCCCCCC(=O)N[C@@H](CCCCN)CN1CC(=O)N(C2CCCCC2)C1=O [Compound 9, (S)-N-(6-Amino-1-(3-cyclohexyl-2,4-dioxoimidazolidin-1-yl)-hexan-2-yl)decanamide]
antimicrobial activity against the tested strains (in words) [1]: starts to show activity toward a few bacterial strains

CCCCCCCCCC(=O)N[C@@H](CCCCN)CN1CC(=O)N(C23CC4CC(CC(C4)C2)C3)C1=O [Compound 13, N-((S)-1-(3-((3R,5R,7R)-Adamantan-1-yl)-2,4-dioxoimidazolidin-1-yl)-6-aminohexan-2-yl)decanamide]
HC50 (Hemolytic activity): 125 µg/mL | antimicrobial activity against the tested strains (in words) [1]: decent activity across the panel of bacteria

CCCCCCCCCCCC(=O)N[C@@H](CCCCN)CN1CC(=O)N(c2cccc(Cl)c2)C1=O [Compound 22, (S)-N-(6-Amino-1-(3-(3-chlorophenyl)-2,4-dioxoimidazolidin-1-yl)hexan-2-yl)dodecanamide]
IC50 [3]: 90 µg/mL (≈ 177 µM) | MIC [1]: < 1 µg/mL | membrane damage (DAPI and PI staining) (MRSA [4]; MRSA, 5 µg/mL, 2 h): damaged | membrane damage (DAPI and PI staining) (E. coli [5]; E. coli, 5 µg/mL, 2 h): damaged | time to complete eradication (MRSA [6]; 2.0 µg/mL (4× MIC)): 60 min | time to complete eradication (MRSA [6]; 25 µg/mL): 10 min | time to complete eradication (E. coli [7]; 4.0 µg/mL (4× MIC)): 60 min | time to complete eradication (E. coli [7]; 25 µg/mL): 30 min | time to complete eradication (E. coli [7]; 50 µg/mL): 30 min | MIC after serial passage (resistance development) (MRSA [8]): remained virtually unchanged | lung inflammation (H&E staining) ([9]; day 3): only mild inflammation was observed | lung inflammation (H&E staining) ([9]; day 5): virtually matched normal conditions

CCCCCCCCCCCC(=O)N[C@@H](Cc1ccccc1)CN1CC(=O)N(c2cccc(Cl)c2)C1=O [Compound 25, (S)-N-(1-(3-(3-Chlorophenyl)-2,4-dioxoimidazolidin-1-yl)-3-phenylpropan-2-yl)dodecanamide]
antimicrobial activity against the tested strains (in words) [1]: failed to show any antimicrobial activity

O=C1CN(/N=C/c2ccc([N+](=O)[O-])o2)C(=O)N1 [Compound 26, nitrofurantoin, reference compound]
activity toward P. aeruginosa (in words) [2]: failed to show any activity | MIC [1]: 6.25 to 25 µg/mL (≈ 26.2 to 105 µM) | membrane-disruption activity (MRSA [4]; [10]): did not show any membrane-disruption activity | membrane-disruption activity (E. coli [5]; [10]): did not show any membrane-disruption activity | not active up to (concentration) (Pseudomonas aeruginosa): > 100 µg/mL

CN[C@H](CC(C)C)C(=O)N[C@H]1C(=O)N[C@@H](CC(N)=O)C(=O)N[C@H]2C(=O)N[C@H]3C(=O)N[C@H](C(=O)N[C@H](C(=O)O)c4cc(O)cc(O)c4-c4cc3ccc4O)[C@H](O)c3ccc(c(Cl)c3)Oc3cc2cc(c3O[C@@H]2O[C@H](CO)[C@@H](O)[C@H](O)[C@H]2O[C@H]2C[C@](C)(N)[C@H](O)[C@H](C)O2)Oc2ccc(cc2Cl)[C@H]1O [vancomycin, reference compound]
lung inflammation (H&E staining) ([9]; day not given): some alleviation of this condition
